This is a sample that favours compounds with a hit; in the whole collection about 2.4% have one here.
PfG6PD inh: PfG6PD (Plasmodium falciparum) enzyme inhibition | PfGluPho enzyme, NADPH resazurin-diaphorase fluorescence | inhibition, % at 20 µM | 350,000 compounds, 0.78% hits;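 active means inhibition reaching at least a set limit at 20 µM in the primary screen, cut at about 59% in these data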;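 further: 0% = DMSO wells with substrate and 100% = DMSO wells lacking glucose-6-phosphate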
PfM18AAP inh-1: PfM18AAP enzyme inhibition. 290,000 compounds, 1.2% hits. recombinant PfM18AAP, H-Glu-NHMec fluorogenic cleavage. inhibition, % at 7.35 µM. AID 1822;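 active means inhibition above the campaign mean inhibition over all tested compounds plus 3 SD, cut at about 28% in these data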;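 further: 0% = plate median of test compound wells and 100% = 2 mM ZnCl2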
SUMO HTRF inh: blocks human SUMOylation mediated by UBC9; P63279; HTRF SUMOylation assay, SAE1/SAE2 + UBC9, in vitro; inhibition, % at 35 µM; 290,000 compounds, 0.36% hits; in the data active means inhibition above about 50%, passing the limit was not always enough; inconclusive means no clear call, values can overlap the other calls
Target sequence (P63279 whole entry, looked up): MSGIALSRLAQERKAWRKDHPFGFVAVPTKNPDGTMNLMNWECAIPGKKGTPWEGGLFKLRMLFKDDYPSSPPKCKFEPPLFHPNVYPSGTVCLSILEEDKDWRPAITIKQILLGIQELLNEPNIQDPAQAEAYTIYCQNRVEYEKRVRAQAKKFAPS
APOBEC3A inh: human APOBEC3A DNA deaminase inhibition; P31941; recombinant A3A, FAM/TAMRA ssDNA deamination fluorescence; inhibition, % at 20 µM; 330,000 compounds, 0.41% hits; AID 493011;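 active means at least 40% inhibition at 20 µM here, with at most 30% in a related deaminase screen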;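 further: plate controls were A3A with DMSO for no effect and wells lacking A3A enzyme for full effect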
HKDC1 inhibitor: blocks human hexokinase HKDC1 activity; inhibition, % at 20 µM; AID 493160; 340,000 compounds, 0.16% hits; Q2TB90; recombinant HKDC1, G6PDH/diaphorase resazurin coupled fluorescence;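 active means inhibition above about 35% when tested at 20 µM, limit read from the data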;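 further: plate controls were DMSO wells with enzyme for no effect and DMSO wells lacking enzyme for full effect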
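Test system: HK5 enzyme. Quantity: 5 µg/mL HK5 final. Reagent: glucose and ATP substrates. Schedule: 90 min reaction incubation at room temperature, dark. Technique: resazurin-to-resorufin fluorescence via G6PDH and diaphorase coupling, 525/613 nm. Control set: DMSO wells with and without enzyme mix.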
APOBEC3G inh: inhibitors of human APOBEC3G DNA deaminase | Q9HC16 | recombinant A3G, ssDNA deamination FAM/TAMRA fluorescence | inhibition, % at 20 µM | 330,000 compounds, 0.28% hits | AID 493012;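 active means inhibition of at least 40% at 20 µM, with no more than 30% in the related APOBEC3A deaminase screen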;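 further: plate controls were DMSO wells with A3G for no effect and wells lacking A3G enzyme for full effect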
PfM18AAP inh-2: confirmation of Plasmodium falciparum M18 aspartyl aminopeptidase inhibitors; shares compounds with PfM18AAP inh-1; recombinant PfM18AAP, H-Glu-NHMec fluorogenic cleavage; inhibition, % at 7.35 µM; 2,400 compounds, 28% hits; AID 2170;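 active means mean inhibition over replicate wells above the hit cutoff set for the earlier primary screen, cut at about 29% in these data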;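 further: 0% = median of test compound wells and 100% = 2 mM ZnCl2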
CTSL1 confirm: counter-screen for PFM18AAP inhibitors: confirmation of human cathepsin L inhibitors; inhibition, % at 5.96 µM; shares compounds with PfM18AAP inh-1; purified cathepsin L1, Z-Leu-Arg-MCA fluorescence; 2,400 tested, under 10 active;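 active means average inhibition across replicates above the hit cutoff set in the earlier primary screen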;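 further: 0% = median of test compound wells and 100% = Z-Phe-Ala-diazomethylketone 1 µM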
Target sequence (P07711 whole entry, looked up): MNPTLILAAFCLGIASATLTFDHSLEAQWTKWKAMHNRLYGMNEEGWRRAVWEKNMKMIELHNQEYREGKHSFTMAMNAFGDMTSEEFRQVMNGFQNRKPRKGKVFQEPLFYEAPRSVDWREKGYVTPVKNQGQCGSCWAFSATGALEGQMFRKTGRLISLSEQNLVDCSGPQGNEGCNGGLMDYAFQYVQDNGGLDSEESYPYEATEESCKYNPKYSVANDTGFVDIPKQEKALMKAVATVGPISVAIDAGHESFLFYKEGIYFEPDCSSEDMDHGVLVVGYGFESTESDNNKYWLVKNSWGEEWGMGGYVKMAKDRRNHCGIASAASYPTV
An asterisk follows results filed as active; ? = inconclusive; / = not tested or not shown.

SMILES	PfG6PD inh	PfM18AAP inh-1	SUMO HTRF inh	APOBEC3A inh	HKDC1 inhibitor	APOBEC3G inh	PfM18AAP inh-2	CTSL1 confirm
Cc1ccc(NC(=O)COC(=O)c2ccc(S(=O)(=O)N3CCCC3)cc2)cc1	-16	/	/	1	2	-3	/	/
CCC(=O)N1CCN(c2c(Cl)cccc2[N+](=O)[O-])CC1	-16	-2	-9	2	-3	-4	/	/
CN(C)c1cccc(C(=O)n2cc(C(=O)c3cc(F)ccc3O)cn2)c1	-15	53*	24	0	5	1	-5	4
COc1ccc(OC)c(-c2c3cc(O)c(=O)cc-3oc3cc(O)c(O)cc23)c1	37	45*	?	/	34	/	26	4
CC(C)c1ccc(C2NC(=O)NC3=C2CCc2ccccc23)cc1 (stereo not given)	14	-2	16	0	27	-5	/	/
O=C(c1ccco1)N1CCN(CCCCN2C(=O)c3ccccc3C2=O)CC1	-1	-1	12	-1	-1	-3	/	/
CC(C)C[C@@H](CN=[N+]=[N-])N1CCN(CC(C)C)CCC1=O	-7	1	4	-1	4	-13	/	/
C/C(=N/Nc1nc(-c2ccccc2)cc(-c2ccc(F)cc2)n1)c1cccc(N)c1	15	36*	-2	1	4	-1	-8	3
CC(C)CC(C)c1cc(N)nc2nc3ccccc3n12 (stereo not given)	-1	-7	20	-2	-4	-6	/	/
CN(C)c1ccc(C(=O)NNC(=O)Nc2ccccc2)cc1	8	55*	22	-2	-9	-8	31*	-10
CN(C)c1ccc(Sc2nnc(NC(=O)Nc3ccc(Cl)cc3Cl)s2)cc1	11	0	-12	-3	-8	-7	/	/
Cc1ccc(S(=O)(=O)Nc2ccc(O)c3cccnc23)cc1	27	49*	-53	-4	20	-1	30*	-11
Nc1nc(-c2ccccc2)c(N=Nc2ccc(Cl)cc2)s1	22	-9	6	7	-2	5	/	/
CCCCN1C(=O)CC(SC2CC(=O)N(CCCC)C2=O)C1=O (stereo not given)	-6	/	/	/	-1	/	/	/
CCc1nnc(N/N=C/c2cc(Br)c(O)cc2O)n1N	52	62*	-15	-2	13	1	54*	1
COc1cc(OC)c(OC)cc1/C=N/n1c(COc2ccccc2)n[nH]c1=S	39	33*	23	3	-3	39	-1	1
Fc1cccc(NC(=S)NNc2ccccc2)c1	28	38*	2	-2	1	-5	-14	-6
O=C(NNC(=O)c1cc(O)c(O)c(O)c1)NC1CCCCC1	8	46*	-1	-1	-9	1	11	-3
COc1ccc(/C=C/C(=O)OC2CCCCC2CN(C)C)cc1 (stereo not given)	-8	4	29	6	-3	3	/	/
O=C(N/N=C/c1ccccn1)c1[nH]c2ccc([N+](=O)[O-])cc2c1-c1ccccc1	-7	8	-84	-1	-3	-4	/	/
NS(=O)(=O)c1ccc(NC(=S)NC2CCCC2)cc1	9	46*	5	-4	-8	11	7	-4
COc1cc(/C=N/NC(=O)c2nc(-c3ccccc3)n(-c3ccccc3)n2)ccc1O	43	2	-13	-1	-3	-6	/	/
CCc1nnc(NC(=O)CSc2nnc(-c3ccccc3O)o2)s1	-38	34*	6	0	-7	-1	-17	-3
Oc1c(Br)cc(Br)c(/C=N/n2c(-c3ccccc3)n[nH]c2=S)c1Br	40	7	38	7	17	24	/	/
CCN1CCc2c(sc(NC(=O)c3ccc(S(=O)(=O)N(CC)c4ccccc4)cc3)c2C(N)=O)C1	9	36*	21	0	10	-3	6	-7
SMILES	PfG6PD inh	PfM18AAP inh-1	SUMO HTRF inh	APOBEC3A inh	HKDC1 inhibitor	APOBEC3G inh	PfM18AAP inh-2	CTSL1 confirm
O=[N+]([O-])c1ccc(-c2ccn[nH]2)o1	-4	40*	21	-3	13	-5	-44	-9
O=C(NC(=Nc1ccccc1)N1CCOCC1)Nc1ccccc1	-5	-4	10	-3	3	-3	/	/
O=C1c2cc3ccccc3c(-c3ccccc3)c2C(=O)N1c1ccccn1	34	2	20	4	-5	-3	/	/
Cc1c(NC(=S)N/N=C/c2cc([N+](=O)[O-])ccc2O)c(=O)n(-c2ccccc2)n1C	-43	28	/	3	-24	3	/	/
COc1ccc(Oc2ccc(/C=N/NC(=O)c3cccnc3)cc2[N+](=O)[O-])cc1	-3	1	12	-4	-5	-6	/	/
Cn1c(=O)c2c(ncn2CC(=O)N/N=C/C(Cl)=C/c2ccccc2)n(C)c1=O	-7	-1	-13	0	-6	0	/	/
O=C(Nc1nc(=O)c2ccccc2s1)c1ccccc1	36	43*	4	-6	1	-1	-56	-8
CCOC(=O)c1ccc(CC(=O)c2ccc(O)c(O)c2O)o1	22	48*	14	2	-12	1	0	0
CCn1c(SCC(=O)N2CCc3ccccc32)nc2c(c1=O)SC(C)C2 (stereo not given)	15	/	3	-2	1	0	/	/
N=c1c(S(=O)(=O)c2ccccc2)cc2c(=O)n3ccccc3nc2n1CCCN1CCOCC1	5	34*	19	-5	-3	-3	-30	-4
C[C@@H]1O[C@@H](Oc2c(-c3cc(O)c(O)c(O)c3)oc3cc(O)cc(O)c3c2=O)[C@H](O)[C@H](O)[C@H]1O	28	46*	17	7	1	4	11	-1
COc1cc(C(C[N+](=O)[O-])c2c(C)cc3ccccn23)ccc1O (stereo not given)	39	40*	18	5	3	5	-13	0
Cc1noc(C)c1C(=O)Nc1ccccc1C(=O)NCCc1ccccc1	2	1	4	-2	1	-8	/	/
NS(=O)(=O)c1cccc(NC(=O)COC(=O)CC2Sc3ccccc3NC2=O)c1 (stereo not given)	25	/	/	0	-3	-8	/	/
COC(=O)CSc1nnc(NC(=O)c2ccc3c(c2)OCO3)s1	49	0	8	-2	-2	-6	/	/
Cc1c(NC(=S)N/N=C/c2ccc(O)cc2)c(=O)n(-c2ccccc2)n1C	-4	35*	3	0	-8	-4	6	8
CCC(CC)c1nnc(NC(=O)c2ccc3c(c2)OCO3)s1	55	36*	-3	-3	-4	7	-27	1
CCOC(=O)C1=C(C)N(c2ccccc2)C(=O)/C1=C\c1ccco1	-1	1	5	0	-11	-2	/	/
Cc1ccc(/C=c2/sc3n(c2=O)CCCN=3)o1	17	25	18	-2	0	11	/	/
O=[N+]([O-])c1cc2c(cc1/C=N\NS(=O)(=O)c1ccccc1)OCO2	58	48*	17	-1	1	-3	4	-5
Cc1csc(SCC(=O)Nc2ccc(CC#N)cc2)n1	14	/	/	/	/	/	/	/

Bioassay records deposited in PubChem BioAssay by several laboratories.
